TRPC4 PAM = allosteric potentiators of mouse TRPC4 channel. HEK293 TRPC4beta/mu-opioid, DAMGO EC20, Fluo-4 Ca2+ flux; active compounds read high. B-score at 10 µM. actives 0.42% (n = 310,000). AID 2227;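 active means B-score of calcium response area above 5 SD of library B-scores, with initial fluorescence ratio within 5 SD of library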;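 further: B-score of integrated fluorescence ratio over time as area under calcium response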
Kir21 inh = inhibitors of mouse Kir2.1 inward-rectifier potassium channel | B-score at 10 µM | actives 0.85% (n = 310,000) | HEK293-Kir2.1, FluxOR thallium flux fluorescence; active compounds read low;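 active means fluorescence ratio B-score at or below minus 3 SD of library scores, with starting-brightness B-score within 2 SD, cut at about -4.2 in these data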;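 further: channel flux triggered by added potassium and thallium sulfate stimulus; B-score of peak minus minimum fluorescence over baseline after thallium stimulus; more negative B-score means stronger Kir2.1 block with less thallium influx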
Target sequence (P35561 whole entry, looked up): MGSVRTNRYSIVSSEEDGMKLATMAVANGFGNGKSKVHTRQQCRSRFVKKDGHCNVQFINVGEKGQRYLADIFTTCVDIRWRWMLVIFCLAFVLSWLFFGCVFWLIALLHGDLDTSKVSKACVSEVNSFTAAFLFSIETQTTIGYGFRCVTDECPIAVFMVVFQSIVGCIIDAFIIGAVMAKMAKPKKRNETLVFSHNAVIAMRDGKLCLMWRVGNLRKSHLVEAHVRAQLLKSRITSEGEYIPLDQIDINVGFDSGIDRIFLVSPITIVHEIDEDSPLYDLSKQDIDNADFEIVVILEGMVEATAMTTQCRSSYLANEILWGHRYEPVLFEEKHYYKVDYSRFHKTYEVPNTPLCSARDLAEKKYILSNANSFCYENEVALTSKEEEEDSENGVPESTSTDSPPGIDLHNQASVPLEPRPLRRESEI
TRPC4 block = blocks the mouse TRPC4 cation channel. Q9QUQ5. HEK293 TRPC4beta/mu-opioid, DAMGO-evoked Fluo4 calcium flux; active compounds read low. B-score at 10 µM. actives 0.39% (n = 300,000);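 active means B-score over 3 SD under the library average, no early fluorescence shift, positive overall ratio signal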
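test system = HEK293 cells with stable TRPC4beta plus mu-opioid receptor expression | detection = Fluo4 Ca2+ flux fluorescence | read-out = integrated fluorescence ratio relative to baseline, converted to per-well B score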
TRPC6 activator = mouse TRPC6 channel activation; HEK293-TRPC6 membrane potential dye fluorescence; active compounds read high; Q61143; B-score at 10 µM; actives 0.13% (n = 310,000);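 active means B-score of the integrated fluorescence ratio above library mean plus 3 SD, and starting fluorescence ratio within library mean plus 5 SD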;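 further: higher score means more depolarization so channel activation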
TRPC4 agonist = activators of mouse TRPC4 channel; Q9QUQ5; HEK293 TRPC4beta/mu-opioid, Fluo4 calcium fluorescence; active compounds read high; B-score at 10 µM; actives 0.49% (n = 310,000); AID 2237;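 active means B-score above 5 SD of library B-scores, and initial fluorescence ratio not above library mean plus 5 SD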;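 further: positive B-score marks a calcium rise read as TRPC4 activation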
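System – HEK293 cells stably co-expressing mouse TRPC4beta and mu-opioid receptor · Signal – Fluo4 calcium-sensitive dye fluorescence, kinetic, 1 Hz baseline · Benchmarks – buffer (low) and maximal DAMGO (high) · Read-out – B score of integrated fluorescence ratio per well · Incubation – dye loading 45 min room temperature, 110 s kinetic read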
TRPC6 inh = inhibitors of mouse TRPC6 channel; Q61143; HEK293-TRPC6, membrane potential dye, ACh-evoked depolarization; active compounds read low; B-score at 10 µM; actives 1.1% (n = 310,000); AID 2553;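 active means B-score under library mean minus 3 SD, initial fluorescence not abnormally high, positive integrated signal ratio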;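 further: B-score derived from integrated fluorescence ratio over the kinetic read; more negative B-score means stronger inhibition of depolarization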
TRPC4 spec 2 = mouse TRPC4 off-target activity of TRPC6 inhibitors, second screen. AID 2776. actives 42% (n = 920). inhibition, % at 10 µM. shares compounds with TRPC6 inh. HEK293 TRPC4/MOR, membrane potential dye fluorescence; channel activated by saturating DAMGO dose;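 active means compounds whose fluorescence signal differed from control wells by over 3 SD, either direction, in both duplicate plates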
TRPC4 spec = mouse TRPC4 off-target activity of TRPC6 inhibitors | HEK293 TRPC4/mu-opioid, membrane potential fluorescence | actives 61% (n = 920) | shares compounds with TRPC6 inh | activity change, negative = inhibition, % at 10 µM | AID 2777;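 active means rise or fall in signal beyond 3 SD of buffer-only wells in both replicate plates, either sign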;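 further: integrated kinetic ratio of fluorescence range over baseline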
HEK293 MPD ctr 2-1 = parental HEK293 nonspecific activity of TRPC6 inhibitors, second screen. shares compounds with TRPC6 inh. parental HEK293 membrane potential dye fluorescence; maximal acetylcholine challenge after compound addition. signal change vs control, % at 10 µM. actives 31% (n = 920);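 active means membrane potential signal moving either way by over 3 SD of the maximum-effect control, in both duplicate plates, meaning non-specific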
HEK293 MPD ctr-1 = parental HEK293 nonspecific activity of TRPC6 inhibitors | parental HEK293 membrane potential dye fluorescence | shares compounds with TRPC6 inh | AID 2780 | actives 60% (n = 920) | membrane potential signal change, % at 10 µM;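 active means membrane potential signal shifting up or down by more than 3 SD of buffer-only wells, on both duplicate plates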
HEK293 MPD ctr-2 = parental HEK293 nonspecific activity of TRPC6 modulators; shares compounds with TRPC6 inh; membrane potential dye fluorescence; membrane potential signal change, % at 10 µM; actives 51% (n = 2,400); AID 488924;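 active means membrane potential signal moves up or down beyond 5 SD from buffer-only wells, on both duplicate plates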
HEK293 MPD ctr 2-2 = parental HEK293 nonspecific activity of TRPC6 modulators, second screen. shares compounds with TRPC6 inh. actives 14% (n = 2,400). membrane potential dye fluorescence; after compound, maximal acetylcholine stimulation. inhibition, % at 10 µM;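 active means membrane potential signal drops by more than 5 SD from the mean control signal, in both duplicate plates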;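 further: plate controls were acetylcholine ECmax control wells for no effect and buffer only wells for full effect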
TRPC4/MOR mod = selectivity of TRPC6 modulators against mouse TRPC4 | shares compounds with TRPC6 inh | HEK293 TRPC4/mu-opioid, membrane potential fluorescence | percent change from control (negative = decrease, positive = increase), % at 10 µM | actives 69% (n = 2,400) | AID 488927;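 active means membrane potential signal moved up or down beyond 5 SD of buffer control wells, in both duplicate plates, actives on both sides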;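 further: plate controls were assay buffer wells for no effect and DAMGO maximal-effect wells for full effect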
TRPC4 ctr inh 2 = mouse TRPC4 off-target activity of TRPC6 modulators, second screen | shares compounds with TRPC6 inh | HEK293 TRPC4/mu-opioid, membrane potential dye fluorescence; stimulated with maximal-effect DAMGO | inhibition, % at 10 µM | actives 55% (n = 2,400);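 active means drop in membrane potential signal beyond 5 SD of the control wells in both duplicate plates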;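 further: TRPC4 counter screen for TRPC6 hits run under conditions tuned for TRPC6 not TRPC4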
TRPC6 block conf = confirmation of mouse TRPC6 inhibitors; shares compounds with TRPC6 inh; HEK293-TRPC6, membrane potential dye, ACh-evoked depolarization; inhibition, % at 10 µM; actives 43% (n = 3,300);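 active means fluorescence ratio falls more than 5 SD below the full-stimulation control mean, in both duplicate runs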;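 further: integrated fluorescence ratio of peak minus minimum over baseline after agonist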
TRPC6 act conf = mouse TRPC6 activator confirmation; shares compounds with TRPC6 inh; HEK293-TRPC6 membrane potential dye fluorescence, FDSS; activation, % at 10 µM; actives 11% (n = 2,800); AID 488961;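 active means ratio signal rise beyond 5 SD above unstimulated control wells' mean, seen in both duplicate runs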;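 further: plate controls were buffer EC0 wells for no effect and acetylcholine ECmax response for full effect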
* marks the source's active call; other numbers are inactive results; i = inactive; nt = not tested or not shown; ! = not active in a repeat. Sampled rows, rich in hits. Any-hit rate of the full collection: about 2.9%.

SMILES	TRPC4 PAM	Kir21 inh	TRPC4 block	TRPC6 activator	TRPC4 agonist	TRPC6 inh	TRPC4 spec 2	TRPC4 spec	HEK293 MPD ctr 2-1	HEK293 MPD ctr-1	TRPC6 block conf	TRPC6 act conf	others
COc1cc(CCC(=O)Nc2nnc(-c3cccnc3)s2)cc(OC)c1OC	i	0.1	i	i	i	i	nt	nt	nt	nt	nt	nt
COC(=O)C1CCN(Cc2ccc(C)cc2)CC1	i	-3.87	i	i	i	i	nt	nt	nt	nt	nt	nt
Cc1ccc(-c2[nH]c3ccccc3c2SCCN)cc1	i	-2.78	-7*	i	i	-6.7*	36.5%*	-11.5%*	i	-296.5%*	i	i
CC1(C)CC(=O)C2=C(C1)NC1=C(C(=O)c3ccccc31)C2c1cc([N+](=O)[O-])ccc1O (stereo unspecified)	i	0.34	i	i	i	-5.41*	nt	nt	nt	nt	42.0%*	i	HEK293 MPD ctr-2=i;HEK293 MPD ctr 2-2=i;TRPC4/MOR mod=-13.0%*;TRPC4 ctr inh 2=66.5%*
Cc1cc(C)c2nc(N3CCC(C(=O)NCc4cccnc4)CC3)sc2c1	i	-0.92	i	i	i	-5.3*	nt	nt	nt	nt	i	i	HEK293 MPD ctr-2=i;HEK293 MPD ctr 2-2=i;TRPC4/MOR mod=i;TRPC4 ctr inh 2=i
O=C1/C(=C\c2ccc(C(F)(F)F)cc2)CSc2sccc21	i	0.01	i	i	i	-4.98*	nt	nt	nt	nt	i	i	HEK293 MPD ctr-2=i;HEK293 MPD ctr 2-2=i;TRPC4/MOR mod=8.5%*;TRPC4 ctr inh 2=i
CCOC(=O)N1CCN(C(=O)Cn2nc(-c3ccc(Cl)cc3)ccc2=O)CC1	i	-0.8	i	i	i	-6.8*	i	0.5%*	i	2.3%*	56.8%*	nt
CN1Cc2sc(NC(=S)NC(=O)c3ccccc3)c(C#N)c2CC1(C)C	i	1.34	i	20.9*	i	-5.2*	nt	nt	nt	nt	i	40.0%*	HEK293 MPD ctr-2=168.5%*;HEK293 MPD ctr 2-2=i;TRPC4/MOR mod=23.5%*;TRPC4 ctr inh 2=i
Cc1ccc(S(=O)(=O)NNC(=O)C2CCN(Cc3ccccc3)CC2)cc1	i	0.12	i	i	i	-14.6*	i	i	-14.5%*	0.1%*	83.5%*	i
CCOC(=O)c1cc2[nH]c3ccccc3c2[n+](-c2ccc([N+](=O)[O-])cc2)c1N	i	0.07	i	i	i	i	nt	nt	nt	nt	nt	nt
O=c1[nH]c2ccccc2c(O)c1-c1ccccc1	i	-0.5	i	i	i	i	nt	nt	nt	nt	nt	nt
Cc1c(Cl)cccc1NC(=O)CNc1ccccc1F	i	-0.03	i	i	i	i	nt	nt	nt	nt	nt	nt
CSCCC(NC(=O)COc1ccccc1)C(=O)N1CCN(C(C)=O)CC1 (stereo unspecified)	i	1.83	i	i	i	i	nt	nt	nt	nt	nt	nt
CC(C)C(O)(C#CCN1CCCCC1)c1ccccc1 (stereo unspecified)	i	0.09	i	i	i	-6.64*	i	4.9%*	-61.0%*	7.8%*	70.9%*	nt
CCN(CC)CCCNC(=O)Cn1nc([N+](=O)[O-])c(Cl)c1C	i	1.91	i	i	i	i	nt	nt	nt	nt	nt	nt
Cc1occc1C(=O)Nc1nnc(C(F)(F)F)s1	i	1.35	i	i	i	i	nt	nt	nt	nt	nt	nt
COc1ccc(-c2[nH]c3ccccc3c2SCCNC(=O)c2ccccc2)cc1	i	0.22	i	i	i	i	nt	nt	nt	nt	nt	nt
CCN(CC)CCOC(=O)C1(c2ccccc2)CCCC1	i	-0.69	i	i	i	-9.16*	i	16.5%*	-2.5%*	15.2%*	74.3%*	nt
O=C1COc2ccc(S(=O)(=O)N3CCC(C(=O)NCc4ccc(F)cc4)CC3)cc2N1	i	0.73	i	i	i	i	nt	nt	nt	nt	nt	nt
CC1CCN(CC(C)CNC(=O)c2cc(-c3ccccn3)nc3ccccc23)CC1 (stereo unspecified)	i	-0.83	i	i	i	-8.58*	70.0%*	i	208.5%*	i	i	i
Cc1ccccc1OCCCCCCN1CCNCC1	10*	0.17	i	i	i	-8.22*	53.5%*	1.8%*	i	4.1%*	i	i
Cn1c(SC/C=C/c2ccccc2)nnc1-c1cccs1	i	-1.19	i	i	i	i	nt	nt	nt	nt	nt	nt
Cc1ccc(SC(=O)c2c([N+](=O)[O-])c(C)nn2C)cc1	i	0.01	i	i	i	-7.16*	i	i	-5.5%*	i	76.0%*	i
CCCC(O)(CCN1CCOCC1)c1ccc(Cl)cc1 (stereo unspecified)	i	0.01	i	i	i	i	nt	nt	nt	nt	nt	nt
COc1ccc(CCn2c(N3CCN(Cc4ccccc4)CC3)nc3c2c(=O)[nH]c(=O)n3C)cc1	i	0.67	i	i	i	i	nt	nt	nt	nt	nt	nt
CCOc1ccc(-n2c(-c3ccccc3)c[n+]3c2CCC3)cc1	i	3.49	i	i	i	-6.31*	nt	nt	nt	nt	45.0%*	i	HEK293 MPD ctr-2=-58.0%*;HEK293 MPD ctr 2-2=62.5%*;TRPC4/MOR mod=-13.0%*;TRPC4 ctr inh 2=30.0%*

High-throughput results deposited in PubChem by Johns Hopkins Ion Channel Center.
